Laboratory results reported in the RNAGym collection of RNA variant scans (doi:10.1126/science.aae0568).
Variants at the floor of the assay were thinned out.

B1: tRNA (parent)
chain: GUUCCGUUGGCGUAAUGGUAACGCGUCUCCCUCCUAAGGAGAAGACUGCGGGUUCGAGUCCCGUACGGAACG

Variants of: B1
Experiment: yeast fitness relative to wild type (ratio to wild type); higher = fitter; tRNA-Arg(CCU), competitive growth, 37 C, YPD
In short: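 Variants of the tRNA-Arg(CCU) gene, chemically synthesised with a 3% per-site mutation rate at 69 sites, were placed at the native genomic locus in Saccharomyces cerevisiae. The pooled strains were competed in YPD at 37°C for 24 hours in six parallel replicates. Gene amplicons from the start population and from each end population were read by 100-nucleotide paired-end sequencing. Darwinian fitness relative to wild type came from changes in genotype frequencies; genotypes needed ≥ 100 starting reads, and estimates < 0.5 were set to 0.5.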
With GUUACAUUGGAGUAAUGGUAAUGCGUCUUCCUCCUAAGGAGAAGACUGCGGGUUAGAGUCCCGUACGGAACG the yeast fitness was at most 0.5. For GUUACGUUGGCGUAAUGGUAACGCGUCUCCCUUCUCAGGGGAAGACUGCGGGUUCGAGUCCCGUACGGAACG, the yeast fitness was at most 0.5. In the case of GUUACGUUGGCGUAAUGGUAACGCGUCUCCCUCCUAAGGAGAAGACUGUGGGUUCGAGUCCCGUACGGCACG, the yeast fitness is reported as 0.555. For GUUACAUUGGCGUAAUGGUAACGCGUCUGCCUCCUAAGGAGAAGACUGCGGGUUCGGGUCCCGUACGGAACG, the yeast fitness was 0.535. GUUACGUUGGCGUAAUGGUAACGCGUCUCCCUACUAAGGAGAAGACUGCGGGUUCGAGUACCACACGGAACG gave a yeast fitness of at most 0.5. GUUACAUUGGCGUAAUGGUAACGCGUCUCCCUCCUAAGGAGAAGACUGCGGGAUCGAGUCCCGUUCGGAACG showed a yeast fitness of at most 0.5. In the case of GUUACGUUGGCGUAAUGGUAACGCGUCUCCCUCUUAAGGAGAAGACUGCGCGUUCGCGUCCCGUACGGAACG, the yeast fitness is reported as at most 0.5. With GUUACGUUGGCGUAAUGGUAACGCGUCUCCAUCCUAAGGAGAAGUCUGCGGGUUCGAGUCCCGUACGGAACG the yeast fitness was at most 0.5. GUUACGUUGGCGUAAUGGUAACGCGUCUCCCUCGUAAGGAGAAGACUGCGGGUUCGAGUCCCGUACGAAACG showed a yeast fitness of at most 0.5. GUUACAUUGGCGUAAUGGUAACGCGUCUCCCUCCUAAGGAGAAGACUGCGGGUUCGAGUCCCGUACGGAACG showed a yeast fitness of 0.706. Variant GUUACCUUGGCGUAAUGGUAACGCGUCUCCCUCCUAAGGAGAAGACUGCGGGUUCGAGUCCCGUACGGAACG has a yeast fitness of 0.703. For GUUACGUUGGCGUAAUGGUAACGCGUCUCCCUCCUAAGGAGAAGACUGCGGGUUCGAGUCCAGUACGGAACG, the yeast fitness was 0.675. With GUUACGUUGGCGUAAUGGUAACGCGUCUCCCUCCUAAGGAGAAGACUGCGGGUUCGAGUCCUGUACGGAACG the yeast fitness was 0.852. For GUUACGUUGGCGUAAUGGUAACGCGUCUCCUUCCUAAGGAGCAGACUGCGGGUUCGAGUCCCGUACGGAACG, the yeast fitness was 0.572. In the case of GUUACGUUGGCGUAAUGGUAACGCGUCUCCUUCCUAAGGAGUAGACUGCGGGUUCGAGUCCCGUACGGAACG, the yeast fitness is reported as 0.618. Work on GUUACGUUGGCGUAAUGGUAACGCGUCUCCCUCGUAAGGUGAAGACAGCGGGUUCGAGUCCCGUACCGAACG yielded a yeast fitness of 0.55. Variant GUUACGUUGGCGUAAUGGUAACGCGUCUCUCUCCUAAGGAGAAGACUGCGGGUACGAGUCCCGUACGGAACG has a yeast fitness of at most 0.5. GUUACGUUGGCGUAAUGGUAACGCGUCUCCCUCCUAAGGAGAAGACUGCGGGUUCGAGUCCCGUAUGGCACG gave a yeast fitness of 0.585. Variant GUUACGUUGGCGUAAUGGUAACGCGUCUCCAACCUAAGGAGAAGACUGCGGGUUCGAGUCCCGUACGGAACG has a yeast fitness of at most 0.5. Variant GUUACGUUGGCGUAAUGGUAACGCGUCUCCUUCCUAAGGAGAAGACUGCGAGUUCGAGUCCCGUACGGAGCG has a yeast fitness of at most 0.5. Variant GUUACGUUGGCGUAAUGGUAACGCGUCUCCGUCCUAAGGAGAAGACUGCGCGUUCGAGUCCCGUACGGAACG has a yeast fitness of 0.524. With GUUACGUUGGCGUAAUGGUAACGCGUCUCCUUCCUAAGGAGAAGACUGCGGGUUCGAGUCCCGUACGGAACG the yeast fitness was 0.864. For GUUACGUUGGCGUAAUGGUAACGCGUCUCCCUGCUAAGGACAAGACUGCGGGUUCCAAUCCCCUUCGGAACG, the yeast fitness was at most 0.5. Variant GUUACGUUGGCGUAAUGGUAACGCGUCUCCCUUCUAAGGAGAAGACUGCGGGUUCGAGUGCCGUACGGAACG has a yeast fitness of 0.601. GUUACGUUGGCGUAAUGGUAACGCGUCUCCCUCCUAAGGAGAAGACUGCGGGUUAGAGUCCCGUACGGAACG showed a yeast fitness of 0.587. GUUACGUUGGCGUAAUGGUAACGCGUCUCCGUCCUAAGGAGAAGACUGCGCGUUCGAGUCCCGUAAGGAACG gave a yeast fitness of at most 0.5. GUUACGUUGGCGUAAUGGUAACGCGUCUCCCUCCUAAGGAGAAGACUGCGGGUUCGAGUCCGGUAUGGAACG gave a yeast fitness of at most 0.5. Work on GUUACGUUGGCGUAAUGGUAACGCGUCUCGCUCCUAAGGAGAAGACCGGGGGUUCGAGUCCCGUACGGAACG yielded a yeast fitness of at most 0.5. For GUUACGUUGGCGUAAUGGUAACGCGUCUCCCUCCUAAGGAGAAGAAUGCGGGUUCGAGUCCCGUACGGAACG, the yeast fitness was 0.997. GUUACGUUGGCGUAAUGGUAACGCGUCUCCCUCCUAAGGAGAAGAUUGCGGGUUCGAGUCCCGUACGGAACG gave a yeast fitness of 0.903. Variant GUUACGUUGGCGUAAUGGUAACGCGUCUCCCUCCUAAGGAGAAGAAUGCGGGUUCAAGUCCCGUACGGAACG has a yeast fitness of 0.736. GUUACGUUGGCGUAAUGGUAACGCGUCUCCCUACUAAGCAGAAGACUGCGCGUUCGAGUCCUGUACGGCACG showed a yeast fitness of at most 0.5. In the case of GUUACGUUGGCGUAAUGGUAACGCGUCUCCCUCGUAAGGAGAAGACUGCGGGUUCGAGUCCCGUACGGAACG, the yeast fitness is reported as 0.563. In the case of GUUACGUUGGCGUAAUGGUAACGCGUCUCCCUCCUAAGGAGAAGACUGCGGGUUCGAGUCUCGUACGAAACG, the yeast fitness is reported as 0.541. For GUUACGUUGGCGUAAUGGUAACGCGUCUCCAUCCCAAGGAGAAGUCUGCGGGUUCGAGUCCCGUACGGUACG, the yeast fitness was at most 0.5. Work on GUUACGUUGGCGUAAUGGUAACGCGUCUCCGUCCUAAGGAGAAGACUGCGGGUUAGAGUCCCGUACGGAACG yielded a yeast fitness of 0.534. Variant GUUACAUUGGCGUAAUGGUAACGCGUCUCCCUCCUAAGGAGAAGUCUGCGGGUUCGAAUCCCGUGCGGAACG has a yeast fitness of at most 0.5. In the case of GUUACGUUGGCGUAAUGGUAACGCGUCUCCCUUCUAAGGAGAAGACUGCGGGUUCGGGUCCCGUAGGGAACG, the yeast fitness is reported as at most 0.5. In the case of GUUACGUUGGCGUAAUGGUAACGCGUCUCCUUCCUAAGGAGAAGACUGCGGGUUCGAGUCUCGUACGGAACG, the yeast fitness is reported as at most 0.5. For GUUACGUUGGCGUAAUGGUAACGCGUCUCCCUACUAAGCAGAAGACUGUGGGUACGAGUCCCGUACGGAUCG, the yeast fitness was at most 0.5. Work on GUUACAUUGGCGUGAUGGUAACGCGUCUCCCUCCUAAGGAGAAGACUGCGGGUUCGAGUCCCGUGCGGAACG yielded a yeast fitness of at most 0.5. Variant GUUACGUUGGCGUAAUGGUAACGCGUCUCCCUACUCAGGAGAAGACUGCGGGUUCGAGUCCCGUACAGAACG has a yeast fitness of at most 0.5. GUUACGUUGGCGUAAUGGUAACGCGUCUCCCUCCUAAGGAGAAGACUGAGGGUUCGAAUCCCGUACGGAACG showed a yeast fitness of at most 0.5. GUUACGUUGGCGUAAUGGUAACGCGUCUCGCUCCUAAGGUGAAGACUGUGGGUUCGAGUCCCGUACGGAACG gave a yeast fitness of at most 0.5. GUUACAUUGGCGUAAUGGUAACGCGUCUCCCUUCUAAGGAGAAGACUGCGGGCUCGAGUCCCGUACGGAACG showed a yeast fitness of at most 0.5. GUUACGUUGGCGUAAUGGUAACGCGUCUCCCUACUAAGGAGAAGACUGCGGGUUCGAGUCCCGUGCGGAACG gave a yeast fitness of at most 0.5. GUUACGUUGGCGUAAUGGUAACGCGUCUCCCUCCUAAGGAGAAGACUGCGGGUUUGUGUCCCGGACGGAACG gave a yeast fitness of at most 0.5. In the case of GUUACGUUGGCGUAAUGGUAACGCGUCUCCCUAUUAAGCAGAAGACUGCGGGUACGAGUCCCGUACGGAACG, the yeast fitness is reported as at most 0.5. In the case of GUUACGUUGGCGUAAUGGUAACGCGUCUCCCUACUAAGGUGAAGACUGCGGGUUCGAGUCCCGUACGGAGCG, the yeast fitness is reported as at most 0.5. GUUACGUUGGCGUAAUGGUAACGCGUCUCCCUCCUAAGGAGAAGAUCGCGGGUUUGAGUCCCGUACGGAACG gave a yeast fitness of at most 0.5. With GUUACGUUGGCGUAAUGGUAACGCGUCUCGCUCCUAAGGCGAAGACUGCGGGUUAGACUCCCGUUCGGAUCG the yeast fitness was at most 0.5. Variant GUUACGUUGGCGUAAUGGUAACGCGUCUCCGUCCUAAGGAGAAGACUGCGGGUUCGAGUCCUGUACGGAACG has a yeast fitness of 0.71. GUUACGUUGGCGUAAUGGUAACGCGUCUCCUUCCCAAGGAGAAGACUGCGGGUUCGAGUCCCGUACGGAACG gave a yeast fitness of at most 0.5. Variant GUUACGUUGGCGUAAUGGUAACGCGUCUCCCUCCUAAGGAGAAGACUGGGGGUUCGAGUCCCGUACGGAACG has a yeast fitness of 0.704. In the case of GUUACGUUGGCGUAAUGGUAACGCGUCUCCCUCCUAAGGAGAAGACUGUGGGUUCGAGUCCCGUACGGAACG, the yeast fitness is reported as 0.877. Work on GUUACGUUGGCGUAAUGGUAACGCGUCUCCGUCCUAAGGUGAAGACUGCGGGUUCGAGUCCCGAACGGAACG yielded a yeast fitness of at most 0.5. In the case of GUUACGUUGGCGUAAUGGUAACGCGUCUCCCUCGUAAGGAGAAGACUGCGGGUUCGAGUCCAGUAUGGAACG, the yeast fitness is reported as at most 0.5. With GUUACGUUAGCGUAAUGGUAACGCGUCUCCCUCCUAAGGAGAAGACUGCGGGUUCGAGUCCCGUACGGAACG the yeast fitness was 0.907. In the case of GUUACGUUGGCGUAAUGGUAACGCGUCUCCGUCCUAAGGAGAAGGCUGCCGGUUCGAGUCCCAUACGGAACG, the yeast fitness is reported as at most 0.5. Variant GUUACGUUGGCGUAAUGGUAACGCGUCUCCCUCGUAACGAGAAGACUGCGGGUUCGAGUCCCGUACGGAACG has a yeast fitness of at most 0.5. With GUUACGUUGGCGUAAUGGUAACGCGUCUCCCUCCUAAGGAGAAGAUUGCGGGUUCGCGUCCCGUACGGAACG the yeast fitness was 0.529. Work on GUUACAUUGGCGUAAUGGUAACGCGUCUGCCUCCUAAGGAGAAGACUGCGGGUUCGAGUCCCGUACGGAACG yielded a yeast fitness of 0.549. Work on GUUACAUUGGCGUAAUGGUAACGCGUCUCCCUCCUAAGGAGAAGACUGCGGGUUCGAGUCCCGAACGGAACG yielded a yeast fitness of at most 0.5. Variant GUUACGUUGGCGUAAUGGUAACGCGUCUCCCUCCUAAGGAGAAGACUGCGGGUUCGAGUCGCAUACGGAACG has a yeast fitness of at most 0.5. GUUACGUUGGCGUAAUGGUAACGCGUCUCCCUCUUAACGAGAAGACUGGGGGUUCGAGUCCCGUACGGAACG showed a yeast fitness of at most 0.5. GUUACGUUGGCGUAAUGGUAACGCGUCUCCCUACUAAGGAGAAGACUGCGGGUUCGAGUCCAGUACGGAACG showed a yeast fitness of 0.668. With GUUACAUUGGCGUAAUGGUAACGCGUCUCCCUCCUAAGGAGAAGACUGCGGCUUCGCGUCCCCUACGGAACG the yeast fitness was 0.537. With GUUACGUUGGCGUAAUGGUAACGCGUCUCUCUCCUAAGGAGAAGACUGCGGGUUCGAGUCCCGUACGGAACG the yeast fitness was 0.756. For GUUACCUAGGCGUAAUGGUCUCGCGUCUCCAUUCUAAGGAGAAGAUUGCGGGUUCGGGUCCCGUACGGAACG, the yeast fitness was at most 0.5. Variant GUUACAUUGGCGUAAUGGUAACGCGUCUCCCUCCUAAGGAGAAGACUGCGGGUUCGAGUCCCGUUCGGAACG has a yeast fitness of 0.539. GUUACGUUGGCGUAAUGGUAACGCGUCUCUCUCCUAAGGAGAAGACUGCGGGUUCGAGACCCGUACGGAACG gave a yeast fitness of at most 0.5. Variant GUUACAUUGGCGUAAUGGUAACACGUCUCCCUCCUAAGGAGAAGACUGAGGGUUCGAGCCCUGUUCGGACCG has a yeast fitness of at most 0.5. Variant GUUACAUUGGCGUAAUGGUAACGCGUCUCCCUCCUAAGGAGAAGACUGCGGGUUCGAGUCCCGUACGGUACG has a yeast fitness of 0.623. Work on GUUACGUUGGCGUAAUGGUAACGCGUCUCGCUCCUAAGGUGAAGACUGCGGGUUCGAGUGCCCUACGGAACG yielded a yeast fitness of at most 0.5. In the case of GUUACGUUGGCGUAAUGGUAACGCGUCUCCCUCUUAAGGAGAAGACUGCGGGUUCGUGUCCCGUACGGAACG, the yeast fitness is reported as at most 0.5.
